The values that follow come from the array DNA melting data of Ke et al. (doi:10.1101/2024.01.08.574731).

Data set [1] can be described thus: folding enthalpy; higher = less favourable; fluorescence melt of hairpins on a sequencing array, two-state fit. Conditions: sodium 0.088 M. Summed up: (§1)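 With Cy3 and quencher oligos annealed, library hairpins on a sequenced MiSeq flow cell were imaged for Cy3 fluorescence in 50 mM Na-HEPES pH 8.0, 25 mM NaCl, in 2.5 °C steps up to 60 °C. Melting temperature and folding enthalpy were derived from bootstrapped two-state fits of signals normalised to pre-quench Cy3 and to control constructs. Four replicates were combined by inverse variance, with fitted temperatures raised by 9.35 °C to match UV melts.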

Data set [2] in a line: melting temperature; fluorescence melt of hairpins on a sequencing array, two-state fit, raised by 9.35 °C to match UV melts. Particulars: sodium 0.088 M. In short, it runs like this:
as §1

On to GAGAGTGGAAACACTTTC ((.((((....)))).)), for which, in data set [1], the folding enthalpy is -19.4 kcal/mol. In data set [2], the Tm was 37.6 °C.

On to GAGATAGGAAACCATCTC (((((.(....).))))), for which, in data set [1], the folding enthalpy was -23.5 kcal/mol. In addition, the Tm in data set [2] was 34.1 °C.

Turning to GAGATCCGAAAGGAACTC (((.(((....))).))), the folding enthalpy in data set [1] is -32.2 kcal/mol. In data set [2], the Tm was 50.2 °C.

As for GAGATCGGAAACGATTTC ((.((((....)))).)), the folding enthalpy in data set [1] is -26.8 kcal/mol. Besides, in data set [2], the Tm was 42.3 °C.

Regarding GAGATCGGAAACGGTCTC ((((.((....)).)))), the folding enthalpy in data set [1] was -44.5 kcal/mol. Also, in data set [2], the Tm worked out at 51.3 °C.

For GAGATGGGAAACCATCCC (.(((((....))))).), in data set [1], the folding enthalpy is -13.1 kcal/mol. The Tm in data set [2] was 38.7 °C.

For GAGATTGGAAACAATCCC (.(((((....))))).), the folding enthalpy in data set [1] was -19.6 kcal/mol. Further, the Tm in data set [2] worked out at 34 °C.

With GAGATTGGAAACAATCTC (((((((....))))))), in data set [1], the folding enthalpy is -42.2 kcal/mol. Moreover, in data set [2], the Tm was determined as 56.4 °C.

Consider GAGCAAGGAAACCTGCTC (((((.(....).))))), for which, in data set [1], the folding enthalpy was -27.6 kcal/mol. The Tm in data set [2] came to 48.5 °C.

Take GAGCACGAAAGTGAACTC ((((((....)))..))): the folding enthalpy in data set [1] was -20.2 kcal/mol. Also, the Tm in data set [2] stood at 42.9 °C.

Turning to GAGCACGAAAGTGATCTC ((((((....)))..))), in data set [1], the folding enthalpy was -23.7 kcal/mol. Moreover, in data set [2], the Tm came out at 57.1 °C.

On to GAGCACGGAAACGTGCCC (.(((((....))))).), for which the folding enthalpy in data set [1] was -6.99 kcal/mol. Also, in data set [2], the Tm was found to be 53.6 °C.

For the sequence GAGCAGGGAAACCTGCCC (.(((((....))))).), in data set [1], the folding enthalpy is -12.8 kcal/mol. Moreover, the Tm in data set [2] was determined as 42.1 °C.

As to GAGCATGGAAACATACTC (((.(((....))).))), in data set [1], the folding enthalpy was -26.1 kcal/mol. Moreover, the Tm in data set [2] was found to be 35.6 °C.

Consider GAGCCACGAAAGTGCCTC (((.(((....))).))), for which, in data set [1], the folding enthalpy was -16.9 kcal/mol. In data set [2], the Tm amounted to 42.1 °C.

For GAGCCAGGAAACTAGCTC ((((.((....)).)))), the folding enthalpy in data set [1] was -26.2 kcal/mol. The Tm in data set [2] was found to be 37.4 °C.

Regarding GAGCCCACGAAAGTGCTC (((..(((....)))))), the folding enthalpy in data set [1] is -16 kcal/mol. Also, the Tm in data set [2] stood at 35.8 °C.

Regarding GAGCCCCGAAAGGGTCTC (((.(((....))).))), in data set [1], the folding enthalpy was -32.9 kcal/mol. For the same sequence, in data set [2], the Tm came out at 57.1 °C.

On to GAGCCCGAAAGGGATCTC ((((((....)))..))), for which the folding enthalpy in data set [1] was -24.6 kcal/mol. Also, the Tm in data set [2] is 69 °C.

As for GAGCCCGAAAGGGCACTC ((((((....)))..))), in data set [1], the folding enthalpy is -11 kcal/mol. In data set [2], the Tm is 62.2 °C.

With GAGCCCGAAAGGGTACTC ((((((....)))..))), the folding enthalpy in data set [1] is -13.1 kcal/mol. Further, the Tm in data set [2] amounted to 43.1 °C.

For the sequence GAGCCCGAAAGGGTCCTC ((((((....)))..))), the folding enthalpy in data set [1] was -13.2 kcal/mol. Further, the Tm in data set [2] was 42.5 °C.

With GAGCCCGAAAGGGTCTC ((((((....))).))), the folding enthalpy in data set [1] is -23.8 kcal/mol. Besides, the Tm in data set [2] came out at 59 °C.

Regarding GAGCCCGGAAACGAGCTC ((((.((....)).)))), the folding enthalpy in data set [1] was -35.8 kcal/mol. Besides, in data set [2], the Tm was found to be 50.2 °C.

For the sequence GAGCCGGGAAACTGGCTC (((((.(....).))))), the folding enthalpy in data set [1] is -36.2 kcal/mol. The Tm in data set [2] is 63.3 °C.

On to GAGCCTCCGAAAGGACTC (((..(((....)))))), for which the folding enthalpy in data set [1] is -11.8 kcal/mol. In addition, the Tm in data set [2] was determined as 31.9 °C.

Consider GAGCGAGGAAACTCGCCC (.(((((....))))).), for which the folding enthalpy in data set [1] was -7.21 kcal/mol. Moreover, the Tm in data set [2] amounted to 53.6 °C.

With GAGCGAGGAAACTCGTTC ((.((((....)))).)), in data set [1], the folding enthalpy is -27 kcal/mol. Further, the Tm in data set [2] amounted to 48.8 °C.

For GAGCGAGGAAACTTGCTC ((((.((....)).)))), the folding enthalpy in data set [1] was -25.1 kcal/mol. Further, the Tm in data set [2] amounted to 52.2 °C.

Consider GAGCGCACGAAAGTGCTC (((..(((....)))))), for which the folding enthalpy in data set [1] was -8.27 kcal/mol. The Tm in data set [2] was 38.1 °C.

In the case of GAGCGCCGAAAGGCCCTC (((.(((....))).))), the folding enthalpy in data set [1] was -15.4 kcal/mol. Also, in data set [2], the Tm amounted to 47.6 °C.

With GAGCGCGAAAGCGACTC ((((((....))).))), the folding enthalpy in data set [1] is -16.9 kcal/mol. Also, the Tm in data set [2] stood at 60.3 °C.

For GAGCGCGAAAGCGGGCTC ((((((....)))..))), the folding enthalpy in data set [1] is -16.2 kcal/mol. The Tm in data set [2] came to 67.9 °C.

GAGCGCGAAAGCGTGCTC ((((((....)))..))): the folding enthalpy in data set [1] is -17.1 kcal/mol. Further, in data set [2], the Tm is 56.4 °C.

In the case of GAGCGCGGAAACGCACCC (.(.(((....))).).), the folding enthalpy in data set [1] was -7.47 kcal/mol. The Tm in data set [2] came out at 31.7 °C.

Take GAGCGGGGAAACCCACTC (((.(((....))).))): in data set [1], the folding enthalpy is -28.4 kcal/mol. For the same sequence, the Tm in data set [2] worked out at 46.2 °C.
